Measurements collected from several papers.
Each line is one published result; the experiments were not run side by side.
Target: BDNF/NT-3 growth factors receptor (NTRK2, Homo sapiens, UniProt Q16620)

SMILES | observed | action | technique | concentration | quantity | result
CC1=C(C#N)[C@@H](c2ccc3[nH]nc(C)c3c2)C(C#N)=C(c2ccc(Cl)cc2)N1 | cell-free assay | – | competition with immobilised ligand | 1 µM | remaining binding | 85.2%
CC(C)(C)c1nc(-c2cccc(NS(=O)(=O)c3c(F)cccc3F)c2F)c(-c2ccnc(N)n2)s1 | enzyme activity | inhibitor | radiometric | 1 µM | remaining activity | 100%
O=C(Nc1ccc(I)cc1)Nc1cccc(C(=O)Nc2ccc3[nH]ncc3c2)c1 | enzyme activity | inhibitor | FRET | 1 µM | inhibition | 15.9%
CS(=O)(=O)NCC[C@H](NC(=O)c1cncc2c1cnn2-c1ccc(F)cc1)c1ccnc(S(C)(=O)=O)c1 | cell-free assay | – | competition with immobilised ligand | 1 µM | remaining binding | 100%
O=C(Nc1cccc(C(=O)Nc2ccc3[nH]ncc3c2)c1)Nc1cccc(C(F)(F)F)c1 | enzyme activity | inhibitor | FRET | 1 µM | inhibition | 24.5%
Cc1ccc(C(=O)NCc2ccsc2)cc1C#Cc1cn(C(C)C)c2ncnc(N)c12 | enzyme activity | inhibitor | – | 1 µM | activity vs control | 58%
O=C(Nc1cnn(-c2csc(C(=O)NC3COC3)c2)c1)Nc1c(F)cccc1Cl | enzyme activity | inhibitor | – | 5 µM | remaining activity | 91.5%
O=C(Nc1ccccc1)Nc1cccc(C(=O)Nc2ccc3[nH]ncc3c2)c1 | enzyme activity | inhibitor | FRET | 1 µM | inhibition | 12.3%
Cc1cc(-n2nc(Cc3cc(F)cc(C(F)(F)F)c3)nc2C)ccc1C(N)=O | cell-free assay | – | competition with immobilised ligand | 1 µM | remaining binding | 98%
CCN(CC)CCNC(=O)c1c(C)[nH]c(/C=C2\C(=O)Nc3ccc(F)cc32)c1C | cell-free assay | – | – | 0.3 µM | inhibition | 70%
CCN(CC)c1ccc(C2=NNC(=O)CC2C)cc1[N+](=O)[O-] (stereo not shown) | enzyme activity | inhibitor | – | 10 µM | remaining activity | 87%
O=C(Nc1ccc2[nH]ncc2c1)c1cccc(NC(=S)Nc2cc(C(F)(F)F)cc(C(F)(F)F)c2)c1 | enzyme activity | inhibitor | FRET | 1 µM | inhibition | 11.2%
Cc1c(NC(=O)c2cc(C(N)=O)nc3cc(F)ccc23)c(C(F)(F)F)nn1Cc1ccc(C(C)(C)C)cc1 | cell-free assay | – | competition with immobilised ligand | 1 µM | remaining binding | 100%
O=C(Nc1ccc(C(F)(F)F)cc1)Nc1cccc(C(=O)Nc2ccc3[nH]ncc3c2)c1 | enzyme activity | inhibitor | FRET | 1 µM | inhibition | 14%
C[C@H](c1ccc(F)cc1)N(Cc1cccc(C(=O)O)c1)C(=O)c1cnc2ccccc2c1 | cell-free assay | – | competition with immobilised ligand | 1 µM | remaining binding | 100%
COc1cc(Cl)c(C(=O)N[C@@H](CN[C@H]2CC[C@@H](N)CC2)Cc2ccc(C#N)cc2)cc1-c1ccc(CN[C@H](C)c2ccc(C)cc2)o1 | enzyme activity | inhibitor | – | 1 µM | remaining activity | 64%
COc1cc2c(N3CCN(C(=O)Nc4ccc(OC(C)C)cc4)CC3)ncnc2cc1OCCCN1CCCCC1 | cell-free assay | – | – | 0.5 µM | remaining signal | 81.7%
O=C(Cc1ccc(C(F)(F)F)cc1)Nc1cccc(C(=O)Nc2ccc3[nH]ncc3c2)c1 | enzyme activity | inhibitor | FRET | 1 µM | inhibition | 16.8%
Cc1nccc(COC(=O)N2C[C@@H]3[C@@H](CNC(=O)c4ccc5[nH]nnc5c4)[C@@H]3C2)n1 | cell-free assay | – | competition with immobilised ligand | 1 µM | remaining binding | 100%
O=C(Nc1ccc2[nH]ncc2c1)c1cccc(NC(=S)Nc2ccc(C(F)(F)F)cc2)c1 | enzyme activity | inhibitor | FRET | 1 µM | inhibition | 19.6%
Cc1cc(C)c(-n2ccn3nc(-c4cccnc4)cc23)cc1NC(=O)c1cc(C#N)cc(S(F)(F)(F)(F)F)c1 | cell-free assay | – | competition with immobilised ligand | 0.1 µM | remaining binding | 54.8%
Cc1ccc(C(=O)Nc2ccc(CN3CCN(C)CC3)c(C(F)(F)F)c2)cc1C#Cc1cnc2cccnn12 | cell-free assay | – | – | 23.5 nM | remaining signal | 2.3%
Oc1cccc(-c2nc(N3CCOCC3)c3oc4ncccc4c3n2)c1 | cell-free assay | – | – | 0.5 µM | remaining signal | 90.2%
O=C(Nc1cnn(-c2csc(C(=O)NC3COC3)c2)c1)Nc1ccccc1Cl | enzyme activity | inhibitor | – | 5 µM | remaining activity | 84.2%
Cc1ccc(NC(=O)c2ccc(CN3CCN(C)CC3)cc2)cc1Nc1nc(-c2cccnc2)cs1 | cell-free assay | – | – | 0.5 µM | remaining signal | 101%
CCC(=O)N[C@@H]1CC[C@H](C(=O)N(C)c2ccc(-c3nc4ccccc4o3)cc2)C1 | cell-free assay | – | competition with immobilised ligand | 1 µM | remaining binding | 100%
Cc1ccc(Nc2nccc(N(C)c3ccc4c(C)n(C)nc4c3)n2)cc1S(N)(=O)=O | cell-free assay | – | – | 0.5 µM | remaining signal | 91.5%
O=C(Nc1cnn2ccc(N3CCC[C@@H]3c3cc(F)ccc3F)nc12)N1CC[C@H](O)C1 | enzyme activity | inhibitor | FRET | 1 µM | inhibition | 100%
